V-ATPase pH: regulators of yeast V-ATPase proton pumping, primary screen, pHLuorin cytosolic pH fluorescence | S. cerevisiae | response, % at 10 µM | 0.37% of 350,000 active | AID 504577, 2011; in the data active means response mostly above about 7.3%, no sharp cut-off; inactive means mostly below about 5.4%; further: actives read high
Cl transport mod: KCC2 cotransporter modulators, thallium flux, primary screen, cell-based, HEK293 KCC2, FluoZin-2 fluorescence, MLSMR | KCC2 cells, thallium flux FluoZin-2 fluorescence | B-score of Tl+ flux slope (higher = more flux/activation; lower = inhibition) at 10 µM | 2.2% of 190,000 active;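 active means thallium flux slope and its plate-corrected score both differing from the plate sample mean at a set confidence after two filtering rounds, in either direction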;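 further: slope of fluorescence scaled to starting intensity during 10 to 20 s after thallium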
ABCB6 inh MLPCN: ABCB6 transporter inhibitors, primary screen, K562-ABCB6 cells, flow cytometry, MLPCN library. K562-ABCB6 porphyrin accumulation, 1 h; active compounds read low. ATP-binding cassette sub-family B member 6 (Homo sapiens), Q9NP58. fluorescence ratio to DMSO, % at 10 µM. AID 602162, 2011. 0.19% of 360,000 active;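 active means fluorescence ratio to DMSO below 75%, the collection mean minus 3 SD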;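 further: signal is porphyrin accumulated inside mitochondria; 100% equals median channel fluorescence of DMSO control wells; lower ratio means ABCB6 inhibition with less porphyrin fluorescence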
p-CIP stab down: p/CIP-EGFP fusion destabilizers, primary screen, fluorescence, F442A cells. AID 1984, 2009. Q05BA5. decrease of EGFP signal, % at 10 µM. 16 h. 0.01% of 290,000 active;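 active means EGFP signal decrease of at least 30% at 10 µM or well 3 SD below plate mean, unless failing retest; inactive means the rest, including hits failing retest or dose response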
Dynein cargo inh: inhibitors of GR-EGFP nuclear translocation, primary screen, dynein cargo transport inhibitor project, imaging, high-content, 3617.4 mouse cells. 0.47% of 220,000 active. AID 1381, 2008. test concentration mostly 20 µM; stimulated with dexamethasone, 1 µM; active compounds read low. z-score, hits read low;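 active means plate z-score of nuclear minus cytoplasmic receptor signal below a set negative limit, without overly bright fluorescence or cell loss, cut at about -3.5 in these data, passing the limit was not always enough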;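 further: z-score of nuclear minus cytoplasmic ring GR-EGFP intensity difference per well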
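Buffer or medium: Induction medium lacking tetracycline, stripped serum | Also added: Dexamethasone agonist, 1.0 µM final, for 30 min | Timing: 48 h induction, 1 h compound, 30 min dex at 37 °C | Detection: Formaldehyde fixation, Hoechst nuclear stain, 10x automated fluorescence imaging | Measure: Nuclear versus cytoplasmic GR-EGFP signal, averaged per well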
V-ATPase pH SP: yeast V-ATPase proton pumping modulators, confirmation, S. cerevisiae, pH-sensitive GFP, second cherry-pick | S. cerevisiae pHLuorin cytosolic pH, V-ATPase proton transport | response, % at 10 µM | shares compounds with V-ATPase pH | 2% of 980 active; in the data active means response above about 24%;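 further: plate controls were vehicle wells for no effect and positive control wells for full effect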
Numbers without * were called inactive; / = not tested or not shown. Only a selection was taken, and hits are over-represented in it overall.

SMILES	V-ATPase pH	Cl transport mod	ABCB6 inh MLPCN	p-CIP stab down	Dynein cargo inh	V-ATPase pH SP
CCOC(=O)Cn1c(=O)oc2ccc(C)cc21	1	0.88	97	-10	-0.58	/
N#C/C(=N\O)c1nc2ccccc2s1	-5	-0.22	105	-26	-0.23	/
CCOC(=O)c1cc([N+](=O)[O-])sc1N	-2	-1.3	97	0	-0.83	/
CCOC(=O)c1n[nH]c2ccccc12	4	-0.4	100	0	-1.8	-4
Cc1ccc(/C=N/NC(=O)c2nnn(-c3nonc3N)c2CSc2ccccc2)s1	8.1*	/	99	7	/	-3
COc1cccc(C2C(C(=O)OCc3ccccc3)=C(C)Nc3ncnn32)c1OC (stereo not given)	8.5*	/	102	6	0.98	-2
COc1cc(/C=C/C(=O)NC2CCCCC2)cc(OC)c1OC	8.8*	/	97	5	/	2
COc1ccc(-c2ccc(C(=O)NCc3ccc(C(F)(F)F)cc3)c3occc23)c(C)c1	/	/	76	/	/	/
CN(CC(=O)Nc1ccc(N2CCOCC2)cc1)C(=O)CC(c1ccccc1)c1ccccc1	12*	-0.085	96	4	-0.11	2
Cc1nnc(SCc2nc3ccccc3s2)n1-c1ccccc1	8.3*	0.11	115	-2	-0.89	2
O=C(Nc1ccc(F)c(Cl)c1)c1cc(C2CCCCN2C(=O)c2ccccc2)on1 (stereo not given)	/	/	104	/	/	/
N#Cc1cccc(C(=O)OCC(=O)N2CCCc3ccccc32)c1	9.2*	/	108	/	/	-1
O=C(Nc1nnc(-c2ccc(Cl)cc2)o1)c1nc2ccccc2s1	-3	/	98	-9	-0.43	/
CCOC(=O)C1CCN(C(=O)c2ccc3c(Cl)c4c(nc3c2)CCCC4)CC1	-1	/	101	-15	/	/
CN(C)S(=O)(=O)N1CCN(c2cccc(Cl)c2)CC1	1	-0.47	95	7	-0.71	/
C=CCN(C(=O)c1csnn1)C(C(=O)NC1CCCCC1)c1ccc(F)cc1 (stereo not given)	0	/	99	-9	/	/
Cc1ccc(S(=O)(=O)N(C)c2ccccc2C(=O)N2CCOCC2)cc1	2	/	100	7	/	/
CCOC(=O)c1nc2ccccc2c(=O)[nH]1	-1	/	96	-19	-0.57	-1
O=C(Nc1ccc2oc(-c3cccnc3)nc2c1)c1ccc([N+](=O)[O-])o1	11*	-0.45	95	-23	1.6	2
Cn1c(=S)oc2ccccc21	-3	/	90	0	-0.81	/
COc1ccc(CNCC(O)(c2ccccc2)c2ccc(Cl)cc2)cc1 (stereo not given)	11*	-0.11	98	2	/	-2
O=C1C(=O)N(Cc2ccco2)C(c2cccs2)/C1=C(\O)c1cccc([N+](=O)[O-])c1 (stereo not given)	4	/	99	-10	-0.2	/
Cc1ccc(C)c(S(=O)(=O)Nc2nc3ccc(S(N)(=O)=O)cc3s2)c1	0	0.031	96	-6	0.093	/
COc1ccc(Br)cc1C(=O)Nc1ccccc1-c1ccccc1	1	0.56	95	3	0.9	/
C/C(C/C(C)=C1/SC(=S)NC1=O)=C1\SC(=S)NC1=O	0	-2.9	103	8	0.71	/
COC/C=C/C1=CC2=CC(=O)C(C)(OC(=O)c3cnc4ccccc4n3)C(=O)C2=CN1C1CC1 (stereo not given)	12*	/	90	/	/	-3
COc1ccc(/C=C/C(=O)Nc2cc(C)nn2-c2nc3ccccc3[nH]2)cc1	16*	0.0064	95	2	-0.73	-1
COc1ccccc1-c1cc(C(=O)NCCc2ccccc2)no1	13*	/	97	1	-0.26	0
CCn1c(=O)c([N+](=O)[O-])c(NCCN(C)C)c2ccccc21	-3	-0.8	99	-16	1.4	/

Screening data deposited in PubChem by several laboratories.
